Assay [1] has as its system WSUDLCL2. Description: Inhibition of PRC2 in human WSUDLCL2 cells assessed as suppression H3K27 dimethylation incubated for 48 hrs by Western blot analysis. It counts as cell-based. In a few lines:
(§1)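 Lysates run on SDS-PAGE and transferred to nitrocellulose. Membranes blocked with 5% skim milk for 2 h, primary antibody applied overnight at 4 °C, then secondary antibody and chemiluminescent detection of histone H3 methylation marks.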

The target in assay [2] is T1, Protein cereblon/Histone-lysine N-methyltransferase EZH2 (Homo sapiens) (UniProt Q15910+Q96SW2). Description: PROTAC activity at CRBN E3 ligase/EZH2 in PRC2 complex in human WSUDLCL2 cells assessed as induction of SUZ12 degradation incubated for 48 hrs by Western blot analysis. It counts as cell-based. The following applies: dose 1-10 µM. In a few lines:
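WSU-DLCL-2 cells treated 48 h (1 μM for the single-concentration screen), lysed; SDS-PAGE, nitrocellulose transfer, 5% milk block, primary antibody 4 °C overnight, chemiluminescence. Bands quantified by densitometry, normalized to GAPDH, expressed relative to DMSO-treated cells; mean ± SD of three independent experiments, t-test.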
A general note: In western blotting, separated proteins are transferred to a membrane and probed.

Assay [3] deals with T1, Protein cereblon/Histone-lysine N-methyltransferase EZH2 (Homo sapiens). Put plainly: PROTAC activity at CRBN E3 ligase/EZH2 in PRC2 complex in human SK-OV-3 cells assessed as induction of RpAb48 degradation by measuring reduction in RpAb48 protein level at 1 uM incubated for 48 hrs by Western blot analysis. It counts as cell-based. In a few lines: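 Cells cultured in DMEM or RPMI 1640 with 10% FBS and 1% penicillin-streptomycin, 37 °C, 5% CO2; exposed to 1 μM compound for 48 h. Lysates run on SDS-PAGE and transferred to nitrocellulose. Blocked 2 h in 5% skim milk, primary antibody overnight at 4 °C, then secondary antibody. Chemiluminescent detection of PRC2 subunits and H3K27me3.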

Assay [4] relates to WSUDLCL2. Description: Effect on Histone H3 methylation in human WSUDLCL2 cells assessed as reduction in H3K9me3 levels at upto 10 uM incubated for 48 hrs by Western blot analysis. Format: functional, cell-based. The following applies: dose microM <=10, time 48.0 hrs. In a few lines: as §1
A further assay concerns A549. Description: Antiproliferative activity against EZH2-knockdown human A549 cells assessed as inhibition of cell growth at 10 uM treated for 9 days by optical microscopic analysis. It counts as functional, cell-based. The following applies: time 9.0 day. In a few lines: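 Cells seeded at 5 × 10³ per well, grown 24 h, then exposed to compound at 10 μM for 9 days with medium refreshed. Cells were photographed and counted on days 1, 3, 5, 7 and 9. For lines 1-2, EZH2-targeting or control shRNA was induced in the cells. Mean SD of three independent experiments; t-test against control.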

The source made the active and inactive calls. No cut-off for these calls is given here.

T1 sequence (Q15910 whole entry, looked up): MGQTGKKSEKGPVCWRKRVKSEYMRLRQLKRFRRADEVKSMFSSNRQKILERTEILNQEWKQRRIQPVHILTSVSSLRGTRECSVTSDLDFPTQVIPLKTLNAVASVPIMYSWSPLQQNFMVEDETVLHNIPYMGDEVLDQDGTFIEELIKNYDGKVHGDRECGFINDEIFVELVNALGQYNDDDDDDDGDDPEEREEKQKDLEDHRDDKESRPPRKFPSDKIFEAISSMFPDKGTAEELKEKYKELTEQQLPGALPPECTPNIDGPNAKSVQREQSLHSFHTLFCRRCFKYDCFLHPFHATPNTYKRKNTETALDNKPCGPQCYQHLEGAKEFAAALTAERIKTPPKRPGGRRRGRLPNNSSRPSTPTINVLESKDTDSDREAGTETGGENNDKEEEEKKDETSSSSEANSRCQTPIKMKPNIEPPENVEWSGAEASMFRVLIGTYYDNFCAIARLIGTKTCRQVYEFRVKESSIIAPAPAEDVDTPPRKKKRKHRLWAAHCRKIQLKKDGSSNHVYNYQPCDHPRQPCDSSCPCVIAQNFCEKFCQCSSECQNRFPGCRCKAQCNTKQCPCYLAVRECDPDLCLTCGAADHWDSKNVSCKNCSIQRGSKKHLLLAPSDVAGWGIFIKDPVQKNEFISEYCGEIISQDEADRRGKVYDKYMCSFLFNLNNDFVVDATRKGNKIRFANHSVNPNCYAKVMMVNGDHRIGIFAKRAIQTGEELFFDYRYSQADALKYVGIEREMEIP
T1 sequence (Q96SW2 whole entry, looked up): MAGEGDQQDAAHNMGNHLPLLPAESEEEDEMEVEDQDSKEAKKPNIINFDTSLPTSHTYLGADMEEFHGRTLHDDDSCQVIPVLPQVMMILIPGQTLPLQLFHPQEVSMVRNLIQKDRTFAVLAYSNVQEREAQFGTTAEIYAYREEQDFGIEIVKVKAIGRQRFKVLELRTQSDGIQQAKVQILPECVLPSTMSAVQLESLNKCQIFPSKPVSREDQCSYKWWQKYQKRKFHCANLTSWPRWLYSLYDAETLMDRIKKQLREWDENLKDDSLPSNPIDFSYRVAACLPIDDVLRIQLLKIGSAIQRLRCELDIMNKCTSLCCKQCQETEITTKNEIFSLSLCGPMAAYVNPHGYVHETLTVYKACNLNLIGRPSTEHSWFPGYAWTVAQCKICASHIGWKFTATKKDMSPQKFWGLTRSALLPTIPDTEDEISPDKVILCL

In the case of `CCN(c1cc(-c2ccc(CN3CCN(CCCCCCCOc4cccc5c4C(=O)N(C4CCC(=O)NC4=O)C5=O)CC3)cc2)cc(C(=O)NCc2c(C)cc(C)[nH]c2=O)c1C)C1CCOCC1` (stereo not given), in the assay on WSUDLCL2 [1], the inhibition result was “Dose-Dependent Effect”. For the same molecule, in assay [2], the Activity entry is “Dose-Dependent Effect”. The outcome (in assay [3]; with A549) was Active. In addition, the result in the assay on WSUDLCL2 [4] was inactive.

These data come from ChEMBL document CHEMBL5038571, “Design and Synthesis of EZH2-Based PROTACs to Degrade the PRC2 Complex for Targeting the Noncatalytic Activity of EZH2” (J Med Chem, 2021).
